One experiment deals with T1, Prostaglandin E synthase (Homo sapiens, UniProt O14684).
T1 sequence (O14684 whole entry): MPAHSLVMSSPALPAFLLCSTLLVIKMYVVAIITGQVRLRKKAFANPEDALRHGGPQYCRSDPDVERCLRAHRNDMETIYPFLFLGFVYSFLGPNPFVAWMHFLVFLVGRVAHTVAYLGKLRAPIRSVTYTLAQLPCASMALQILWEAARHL
The experiment can be described thus: Inhibition of mPGES-1 isolated from microsomes of interleukin-1 beta-stimulated human A549 cells using PGH2 as substrate preincubated for 15 mins followed by substrate addition measured after 1 min by RP-HPLC analysis. A digest of the protocol:
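Microsomes from A549 cells treated with IL-1β (1 ng/ml, 72 h), diluted in 0.1 M potassium phosphate pH 7.4 with 2.5 mM glutathione. Pre-incubated 15 min with compound or DMSO, then 20 µM PGH2 (final) for 1 min at 4 °C. IC50 from 4-5 concentrations.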

The target of experiment [1] is T2, Polyunsaturated fatty acid 5-lipoxygenase (Homo sapiens, UniProt P09917).
T2 sequence (P09917 whole entry): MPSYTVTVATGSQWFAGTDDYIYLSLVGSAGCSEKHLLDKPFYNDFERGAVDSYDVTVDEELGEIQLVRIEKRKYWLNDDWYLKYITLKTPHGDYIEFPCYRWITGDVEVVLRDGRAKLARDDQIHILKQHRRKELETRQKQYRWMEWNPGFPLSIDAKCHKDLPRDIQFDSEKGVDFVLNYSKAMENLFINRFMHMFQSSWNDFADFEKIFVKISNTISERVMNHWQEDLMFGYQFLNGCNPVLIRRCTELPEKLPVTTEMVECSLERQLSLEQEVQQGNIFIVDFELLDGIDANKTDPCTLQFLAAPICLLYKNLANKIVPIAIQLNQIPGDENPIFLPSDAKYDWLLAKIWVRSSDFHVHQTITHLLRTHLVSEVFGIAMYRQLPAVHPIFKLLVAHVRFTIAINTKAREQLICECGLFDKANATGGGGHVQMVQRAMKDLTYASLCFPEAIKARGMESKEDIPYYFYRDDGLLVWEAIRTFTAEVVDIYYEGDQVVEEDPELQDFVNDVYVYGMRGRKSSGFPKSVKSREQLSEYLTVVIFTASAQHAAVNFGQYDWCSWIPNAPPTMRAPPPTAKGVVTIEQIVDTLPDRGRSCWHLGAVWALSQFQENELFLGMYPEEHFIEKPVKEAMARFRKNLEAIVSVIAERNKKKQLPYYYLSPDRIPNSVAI
The experiment can be described thus: Inhibition of recombinant human 5-LO expressed in Escherichia coli BL21 (DE3) using arachidonic acid as substrate preincubated for 10 mins followed by CaCl2 and substrate addition measured after 10 mins by RP-HPLC analysis. A digest of the protocol:
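Human recombinant 5-LO from E. coli BL21(DE3), ATP-agarose semi-purified (0.5 µg/ml), pre-incubated with compound or 0.1% DMSO at 4 °C. It was pre-warmed 30 s at 37 °C, then started with 2 mM CaCl2 plus 20 µM AA. Stopped after 10 min with ice-cold methanol; products by RP-HPLC. Residual activity at 10 µM; IC50 from 4-5 concentrations; n=3-4.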

Experiment [2] deals with T2, Polyunsaturated fatty acid 5-lipoxygenase. The experiment in a line: Inhibition of 5-LO in human neutrophils using arachidonic acid as substrate assessed as reduction in 5-LO product formation preincubated for 15 mins followed by substrate addition measured after 10 mins in presence of Ca2+ ionophore A23187 by HPLC analysis. A digest of the protocol:
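Human neutrophils (5 × 10^6 in 1 ml PBS with 1 mg/ml glucose) pre-incubated 15 min at 37 °C with compound or 0.1% DMSO, then activated with 1 mM CaCl2 and 2.5 µM A23187, with or without 20 µM AA; 5-LO products measured after 10 min. Residual activity at 10 µM; IC50 by nonlinear regression from 4-5 concentrations; mean ± SEM, n=3-4.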

Experiment [3] deals with Mus musculus. The experiment in a line: Antiinflammatory activity in zymosan induced CD-1 mouse model of inflammation assessed as reduction in LTB4 levels in air pouch at 10 mg/kg, ip preincubated for 30 mins followed by zymosan challenge and measured after 4 hrs by ELISA. In kind it is functional, organism-based. A digest of the protocol:
(§1)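 Air pouch formed by s.c. injection of 2.5 mL sterile air in CD-1 mice; on day 6, 10 mg/kg i.p. (2% DMSO/saline) given 30 min before 1 ml 1% w/v zymosan into the pouch. After 4 h, exudate collected with 1 ml saline and centrifuged; leukocytes counted in Burker chamber; LTB4 in supernatant by ELISA (ng/mL). n=6 mice per group.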
In general terms: In an ELISA, binding on a coated surface is turned into a signal by an enzyme label.

Experiment [4] deals with Mus musculus. The experiment can be described thus: Antiinflammatory activity in zymosan induced CD-1 mouse model of inflammation assessed as reduction in leukocyte recruitment in air pouch at 10 mg/kg, ip preincubated for 30 mins followed by zymosan challenge and measured after 4 hrs by trypan blue staining-based burker's chamber method. In kind it is functional, organism-based. A digest of the protocol: as §1

The subject of experiment [5] is Mus musculus. The experiment can be described thus: Antiinflammatory activity in CD-1 mouse assessed as reduction in zymosan-induced LTC4 formation in peritoneal cavity at 10 mg/kg, ip preincubated for 30 mins followed by zymosan addition measured after 30 mins by ELISA. Type of experiment: functional, organism-based. A digest of the protocol: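 CD-1 male mice (6-8 weeks), n=6 per group, given 10 mg/kg i.p. in 2% DMSO/saline vehicle 30 min before i.p. zymosan (500 µL of 2 mg/mL suspension). Peritoneal cavity washed with 3 ml PBS 30 min after zymosan; LTC4 measured in exudate. One-way ANOVA with Bonferroni test.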

Active and inactive are the calls of the source. The calls are words filed in the database; no cut-off is given here.

As for `O=C(O)c1ccc(N(Cc2ccc(OCc3ccccc3)cc2)S(=O)(=O)c2ccc(-c3ccccc3)cc2)cc1`, the IC50 (in general, the concentration at which inhibition is half-maximal) is 6.5 µM against Prostaglandin E synthase, 6.6 µM in experiment [1] and 0.5 µM in experiment [2].

With `CC(C)(C)C#Cc1ccc(S(=O)(=O)N(Cc2ccc(C(C)(C)C)cc2)c2ccc(C(=O)O)cc2)cc1`, the results for the half-maximal inhibitory concentration (IC50) (at Prostaglandin E synthase; in experiment [1]; in experiment [2]) were 2.7 µM, 2.3 µM and 0.9 µM, respectively.

Turning to `O=C(O)c1ccc(N(Cc2cccc(Oc3ccccc3)c2)S(=O)(=O)c2ccc(Oc3ccccc3)cc2)cc1`, the IC50 against Prostaglandin E synthase is 0.8 µM; in experiment [1], 6 µM; in experiment [2], 1 µM.

In the case of `O=C(O)c1ccc(N(Cc2cccc(Oc3ccccc3)c2)S(=O)(=O)c2ccc(-c3ccccc3)cc2)cc1`, the values for the IC50 (against Prostaglandin E synthase; in experiment [1]; in experiment [2]) were 3.8 µM, 7.2 µM and 0.3 µM, respectively.

For the molecule `CC(c1cc2ccccc2s1)N(O)C(N)=O` (stereo unspecified) [ZILEUTON], the outcome in the experiment with Mus musculus [3], in the experiment on Mus musculus [4] and with Mus musculus [5] was Active. Half-maximal inhibition against Prostaglandin E synthase (IC50) was put at 2.4 µM.

On to `O=C(O)CCc1ccc(N(Cc2ccc3ccccc3c2)S(=O)(=O)c2ccc(-c3ccccc3)cc2)cc1`, for which the IC50 against Prostaglandin E synthase amounted to 0.7 µM; in experiment [1] it was 5.5 µM; in experiment [2], 1.8 µM.

`CC(C)(C)c1ccc(CN(c2ccc(C(=O)O)cc2)S(=O)(=O)c2ccc(-c3ccccc3)cc2)cc1`: the figures for the IC50 (against Prostaglandin E synthase; in experiment [1]; in experiment [2]) were 1.2 µM, 5.6 µM and 0.3 µM, respectively.

Regarding `O=C(O)c1ccc(N(Cc2ccc3ccccc3c2)S(=O)(=O)c2ccc(-c3ccccc3)cc2)cc1`, the IC50 on Prostaglandin E synthase worked out at 0.3 µM; in experiment [1], 6.4 µM; in experiment [2], 1.1 µM.

As to `CCCCCCCCN(c1ccc(C(=O)O)cc1)S(=O)(=O)c1ccc(-c2ccccc2)cc1`, the IC50 against Prostaglandin E synthase turned out to be 5 µM; in experiment [1], 5.2 µM; in experiment [2], 0.5 µM.

In the case of `O=C(O)Cc1ccc(N(Cc2ccc3ccccc3c2)S(=O)(=O)c2ccc(-c3ccccc3)cc2)cc1`, the values for the half-maximal inhibitory concentration (IC50) (against Prostaglandin E synthase; in experiment [1]; in experiment [2]) were 1.1 µM, 8.7 µM and 3.4 µM, respectively.
